Article PMC4783179 (The Journal of comparative neurology, 2015)
Where two headings read alike, the source gives them in different places. Marks after values point to notes of the source that are not given here.

Columns and labels:
[1] = test system: serotonin 5-HT1A receptor; assay type: binding, human; conditions: [5-HT1A affinity/other receptor affinity]×100; 5-HT1A 0.6 or 2.2 nM for WAY-100635, 0.9 nM for Mefway
[2] = molecular target: serotonin 5-HT1A receptor (Homo sapiens, UniProt P08908); assay type: binding; conditions: human cloned receptor, PDSP
5-HT1A receptors [3] = molecular target: T1, 5-HT1A receptors (Mus musculus, UniProt Q64264); assay: In vitro autoradiography of 18F-Mefway, mouse brain slices; assay type: binding
T1 sequence (Q64264 1-421): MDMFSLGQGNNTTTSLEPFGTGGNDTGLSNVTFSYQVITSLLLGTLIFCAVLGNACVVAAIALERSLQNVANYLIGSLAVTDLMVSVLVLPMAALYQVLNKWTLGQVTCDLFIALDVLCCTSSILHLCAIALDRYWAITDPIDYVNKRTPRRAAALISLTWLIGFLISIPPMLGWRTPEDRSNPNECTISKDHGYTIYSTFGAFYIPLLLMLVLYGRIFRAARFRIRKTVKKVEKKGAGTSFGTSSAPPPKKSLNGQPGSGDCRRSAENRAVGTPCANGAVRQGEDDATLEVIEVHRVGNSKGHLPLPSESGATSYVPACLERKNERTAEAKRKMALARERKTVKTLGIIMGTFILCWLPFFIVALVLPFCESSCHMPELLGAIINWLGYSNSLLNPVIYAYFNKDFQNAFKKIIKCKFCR
Summary of the method: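 Horizontal 10 µm slices covering hippocampus, frontal cortex, dorsal raphe and cerebellum. Sources: frozen brains of male BALB/c mice (25 g) or male Sprague-Dawley rats (250–300 g). Preincubated in 50 mM Tris-HCl pH 7.4 for 10 min at room temperature, then 37–185 kBq/mL tracer at 37 °C for 1 h. […] Washed, then phosphor screen for 24 h. Regional DLU/mm² expressed as ratios to cerebellum as reference.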

D5 = D5 (Homo sapiens, UniProt P21918); assay: NIMH PDSP binding affinity, human cloned receptor; conditions: D1-like receptors
[4] = human plasma; ref Hillmer et al., 2014; cited from earlier work
adrenergic α1A = adrenergic α1A (Homo sapiens, UniProt P35348); assay: NIMH PDSP binding affinity, human cloned receptor
[5] = molecular target: serotonin 5-HT1A receptors; conditions: rat brain homogenates labeled with 3H-WAY 100635; ref Saigal et al., 2013; cited from earlier work
Sprague-Dawley rats = assay: Expanded acute toxicity study; assay type: in vivo, rat; conditions: for Maximum tolerated dose (MTD) / No observed adverse effect level (NOAEL): intravenous, Days 1, 3 and 6, male and female rats
Summary of the method: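 Sprague-Dawley rats, 40 males and 40 females, 8–9 weeks old (males 243–283 g, females 175–202 g), plus a vehicle control group. Dosed i.v. at 4, 20 or 40 μg/kg/day (27.8, 139, 278 μg/m²/day). Monitored clinical signs (motor and behavioural), body weight, food intake, ophthalmology, haematology, serum chemistry and urinalysis. Histopathology on Days 7 and 20 after euthanasia.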

D1 = D1 (Homo sapiens, UniProt P21728); assay: NIMH PDSP binding affinity, human cloned receptor; conditions: D1-like receptors
D3 subtype = D3 subtype (Homo sapiens, UniProt P35462); assay: NIMH PDSP binding affinity, human cloned receptor; conditions: read-out: Affinity, D3 subtype
[6] = rhesus monkey; ref Wooten et al., 2013; cited from earlier work
[7] = test system: all other human-cloned receptor subtypes tested; assay: NIMH PDSP screening of the remaining panel; assay type: binding
5-HT1A receptors [8] = molecular target: T2, 5-HT1A receptors (Canis lupus familiaris, UniProt Q6XXX9); assay: In vitro autoradiography of 18F-Mefway, beagle dog brain slices; assay type: binding
T2 sequence (Q6XXX9 1-423): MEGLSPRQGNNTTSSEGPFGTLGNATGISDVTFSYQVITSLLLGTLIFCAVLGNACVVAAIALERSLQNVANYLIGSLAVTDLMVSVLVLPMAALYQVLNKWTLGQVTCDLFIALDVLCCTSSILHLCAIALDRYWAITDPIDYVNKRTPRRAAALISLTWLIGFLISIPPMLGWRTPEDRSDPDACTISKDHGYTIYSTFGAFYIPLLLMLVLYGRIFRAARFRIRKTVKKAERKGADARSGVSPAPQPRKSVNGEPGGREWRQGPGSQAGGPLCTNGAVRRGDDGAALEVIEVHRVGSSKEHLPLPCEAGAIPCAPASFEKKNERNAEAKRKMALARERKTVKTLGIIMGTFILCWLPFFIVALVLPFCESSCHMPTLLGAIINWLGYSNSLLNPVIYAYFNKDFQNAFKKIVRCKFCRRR
Summary of the method: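 Dog tissue: unfixed beagle brain (4.5–15.4 yr), stored at −80 °C, cut as 10 µm hemi-coronal slices with hippocampus and cortex. Human tissue: postmortem hippocampus (PMI 3.8–5.8 h), cut at 7 µm. Slices preincubated in 50 mM Tris-HCl pH 7.4 for 10 min at room temperature, then incubated with 37–185 kBq/mL tracer at 37 °C for 1 h. […] Two 1-min ice-cold buffer washes, then 24 h phosphor-screen exposure. Binding read as DLU/mm².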

5-HT1A receptors [9] = molecular target: T1, 5-HT1A receptors; conditions: cited from earlier work; for Brain Uptake: initial, 1–2 min post-injection
[10] = dog brain cortex, relative to layers I and II

Chain of serotonin 5-HT1A receptor (Homo sapiens, UniProt P08908) (P08908 whole entry): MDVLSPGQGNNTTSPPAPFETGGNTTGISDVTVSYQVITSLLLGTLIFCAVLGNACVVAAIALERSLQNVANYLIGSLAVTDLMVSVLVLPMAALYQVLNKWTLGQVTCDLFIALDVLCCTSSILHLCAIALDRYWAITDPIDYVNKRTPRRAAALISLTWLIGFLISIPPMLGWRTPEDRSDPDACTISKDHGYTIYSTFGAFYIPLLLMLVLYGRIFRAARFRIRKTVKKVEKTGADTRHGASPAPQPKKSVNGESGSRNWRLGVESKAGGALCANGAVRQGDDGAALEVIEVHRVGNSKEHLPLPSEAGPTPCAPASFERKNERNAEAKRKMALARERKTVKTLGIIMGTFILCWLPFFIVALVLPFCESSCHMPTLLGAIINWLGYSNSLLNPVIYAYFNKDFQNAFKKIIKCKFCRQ
Chain of adrenergic α1A (P35348 whole entry): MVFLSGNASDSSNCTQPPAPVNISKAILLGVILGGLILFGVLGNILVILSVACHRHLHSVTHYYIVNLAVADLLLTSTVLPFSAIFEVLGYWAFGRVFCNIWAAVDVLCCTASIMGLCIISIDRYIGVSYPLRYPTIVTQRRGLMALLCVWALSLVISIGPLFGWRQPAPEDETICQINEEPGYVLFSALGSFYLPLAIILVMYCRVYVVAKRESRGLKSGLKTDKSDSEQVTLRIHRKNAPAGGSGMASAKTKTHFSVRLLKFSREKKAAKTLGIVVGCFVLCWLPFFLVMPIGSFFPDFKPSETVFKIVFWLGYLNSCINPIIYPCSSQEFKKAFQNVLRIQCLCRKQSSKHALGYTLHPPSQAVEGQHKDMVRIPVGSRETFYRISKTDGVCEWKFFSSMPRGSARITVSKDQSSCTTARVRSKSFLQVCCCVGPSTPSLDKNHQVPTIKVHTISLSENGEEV
Chain of D1 (P21728 whole entry): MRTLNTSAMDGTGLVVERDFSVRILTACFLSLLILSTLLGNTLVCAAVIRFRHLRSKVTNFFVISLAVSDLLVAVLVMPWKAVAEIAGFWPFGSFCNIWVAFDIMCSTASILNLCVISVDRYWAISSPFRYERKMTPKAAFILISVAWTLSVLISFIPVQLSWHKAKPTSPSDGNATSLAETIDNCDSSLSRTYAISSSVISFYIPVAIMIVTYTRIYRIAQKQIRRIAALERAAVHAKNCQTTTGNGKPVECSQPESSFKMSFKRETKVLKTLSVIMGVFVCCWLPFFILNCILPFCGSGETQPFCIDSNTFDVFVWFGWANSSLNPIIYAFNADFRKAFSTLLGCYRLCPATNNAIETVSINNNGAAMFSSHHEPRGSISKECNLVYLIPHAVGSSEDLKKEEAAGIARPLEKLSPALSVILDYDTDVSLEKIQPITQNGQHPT
Chain of D5 (P21918 whole entry): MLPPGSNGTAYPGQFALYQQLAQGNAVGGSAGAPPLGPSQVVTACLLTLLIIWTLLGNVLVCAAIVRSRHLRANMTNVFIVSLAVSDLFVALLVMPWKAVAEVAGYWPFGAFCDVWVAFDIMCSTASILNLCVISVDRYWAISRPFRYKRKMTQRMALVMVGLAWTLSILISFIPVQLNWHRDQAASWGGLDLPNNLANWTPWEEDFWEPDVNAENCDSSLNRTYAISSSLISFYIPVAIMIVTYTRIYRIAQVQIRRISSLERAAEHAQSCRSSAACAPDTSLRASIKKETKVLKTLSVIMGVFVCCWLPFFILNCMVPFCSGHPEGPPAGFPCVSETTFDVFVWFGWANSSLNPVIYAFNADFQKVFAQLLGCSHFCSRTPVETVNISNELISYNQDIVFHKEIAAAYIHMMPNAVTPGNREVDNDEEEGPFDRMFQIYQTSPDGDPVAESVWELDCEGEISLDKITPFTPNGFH
Chain of D3 subtype (P35462 whole entry): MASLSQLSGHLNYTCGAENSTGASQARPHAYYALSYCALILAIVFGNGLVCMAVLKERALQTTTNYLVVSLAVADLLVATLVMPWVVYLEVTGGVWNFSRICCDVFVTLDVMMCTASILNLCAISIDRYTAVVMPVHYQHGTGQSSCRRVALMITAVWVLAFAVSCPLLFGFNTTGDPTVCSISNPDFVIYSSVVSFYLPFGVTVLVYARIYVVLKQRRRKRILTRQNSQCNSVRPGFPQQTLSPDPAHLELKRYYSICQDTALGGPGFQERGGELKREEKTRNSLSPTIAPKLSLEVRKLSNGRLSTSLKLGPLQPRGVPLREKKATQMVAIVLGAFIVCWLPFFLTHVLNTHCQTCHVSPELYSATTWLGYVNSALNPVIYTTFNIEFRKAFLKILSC

Compound: COc1ccccc1N1CCN(CCN(C(=O)C2CCC(CF)CC2)c2ccccn2)CC1 (centres unmarked) [Mefway]
- % human 5HT1A Selectivity, 5-HT1A [1]: 100%
- Binding affinity, Ki, 5-HT1A [2]: subnanomolar affinity
- Ki ([2]; read-out: Binding affinity, Ki, 5-HT1A): 0.9 nM
- Binding displaced in hippocampus and cortex (5-HT1A receptors [3]; in the presence of 10 μM of WAY-100635, mouse (all the species)): > 95%
- Ratio in cortical regions, autoradiography (5-HT1A receptors [3]; mice): > 10
- Ratio of hippocampus to cerebellum, autoradiography (5-HT1A receptors [3]; mice, brain slices incubated for one hr): 25
- Ratio of raphe to cerebellum, autoradiography (5-HT1A receptors [3]; mice, horizontal sections): 22
- Affinity, D5 subtype (D5): very poor affinities
- Free Fraction in plasma [4]: 5% ^j
- % human 5HT1A Selectivity, α1A (adrenergic α1A; [5-HT1A affinity/other receptor affinity]×100, 5-HT1A 0.6 or 2.2 nM for WAY-100635, 0.9 nM for Mefway): 1.29%
- Ki (adrenergic α1A; read-out: Binding affinity, Ki, α1A, human cloned receptor, PDSP): 70 nM
- Binding affinity, Ki, 5-HT1A, rat brain homogenates [5]: subnanomolar affinity
- Morbidity or mortality (Sprague-Dawley rats; 4, 20 and 40 μg/kg/day i.v.): no morbidity or mortality
- Tolerability (Sprague-Dawley rats; 4, 20 and 40 μg/kg/day i.v. on Days 1, 3 and 6): well tolerated
- Maximum tolerated dose (MTD) (Sprague-Dawley rats): > 278 μg/m^2/day
- No observed adverse effect level (NOAEL) (Sprague-Dawley rats): > 278 μg/m^2/day
- Maximum tolerated dose (MTD) (Sprague-Dawley rats; maximum dose level tested): exceed 40 μg/kg/day
- No observed adverse effect level (NOAEL) (Sprague-Dawley rats; maximum dose level tested): exceed 40 μg/kg/day
- Affinity, D1 subtype (D1): very poor affinities
- Ki (D3 subtype): 139 nM
- Free Fraction in plasma [6]: 15% ^j
- Affinity, other adrenergic receptor subtypes ([7]; adrenergic subtypes other than α1A and α1D): poor affinities
- Affinity, all other receptor subtypes tested in section 2.3 ([7]; at 10 μM concentration, significant = > 50% inhibition): did not exhibit significant affinity
- Affinity, other serotonin receptor subtypes ([7]; serotonin subtypes other than 5-HT1A, 5-HT7, 5-HT2B): did not show significant affinities
- Level of binding in cortical layers I and II (5-HT1A receptors [8]; dog brain cortex, relative to highest layer): 100%
- Level of binding in cortical layers III and IV (5-HT1A receptors [8]; [10]): 31%
- Level of binding in cortical layers V and VI (5-HT1A receptors [8]; [10]): 36%
- Ratio of hippocampus to white matter, autoradiography (5-HT1A receptors [8]; dog brain, same brain slice): > 50
- Binding displaced in hippocampus and cortex (5-HT1A receptors [8]; in the presence of 10 μM of WAY-100635, dog (all the species)): > 95%
- HP/CB PET ratio (5-HT1A receptors [9]; 90 mins post-injection, may be underestimated, ref Saigal et al., 2013): 3 ^g
- Brain Uptake (5-HT1A receptors [9]; ref Saigal et al., 2013, listed as 18F-Mefway): 5 %ID/cc
- Brain Uptake (5-HT1A receptors [9]; ref Saigal et al., 2013): 5 ^g %ID/cc
